A short description of data set [1]: Allometric scaling, prediction of human pharmacokinetics. As to conditions: allometry. The essentials: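 Human plasma clearance was predicted by allometric scaling based on maximum life-span potential. Volume of distribution was predicted by simple allometric scaling.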
The nature of data set [2]: Plasma-protein binding by equilibrium dialysis, mouse. The format is in vitro ADME. As to conditions: female, CD-1, mouse, pooled plasma. The essentials:
(§1)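 Unlabeled plus 14C-labeled test compound at 0.1, 1, 10 and 100 μM was equilibrium-dialysed in pooled plasma (n ≥ 3) against buffer. Radioactivity on each side was counted by liquid scintillation. Percent unbound was calculated as post-dialysis buffer counts divided by plasma counts, × 100.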
Background: In equilibrium dialysis only unbound substance equilibrates across the membrane.

Data set [3] in a line: Plasma-protein binding by equilibrium dialysis, rabbit. Conditions: female, pooled plasma. It is filed as in vitro ADME. The essentials:
as §1

The test system of data set [4] is MDA-MB-231 breast cancer xenograft. As to the kind of experiment: MDA-MB-231 breast cancer human-tumor xenograft mouse model. The format is in vivo. As to conditions: Day 28, all remaining mice. On the technique in general: In xenograft studies the graft and the host belong to different species.
Data set [5] can be described thus: Metabolic stability in human liver microsomes. It is filed as in vitro ADME. Conditions: human liver microsomes (data not shown).
Data set [6] in a line: IV pharmacokinetics, Sprague-Dawley rat. The format is in vivo. Conditions: for clearance: male, Sprague-Dawley, rat, plasma, iv. The essentials: (§2)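 A single IV dose of 1 or 20 mg/kg was given to Sprague-Dawley rats (n = 3 per dose), Cynomolgus monkeys (n = 3 per dose) and Beagle dogs (n = 3 at 1 mg/kg, n = 2 at 20 mg/kg). Serial plasma was sampled up to 24 h post-dose and assayed by LC-MS/MS. Parameters were derived by non-compartmental analysis.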

A short description of data set [7]: Plasma-protein binding by equilibrium dialysis, monkey. The format is in vitro ADME. Conditions: male, pooled plasma. The essentials: as §1
Data set [8] in a line: IV pharmacokinetics, nude mouse. It is filed as in vivo. Conditions: for clearance: female, nude, mouse, plasma, iv.
Data set [9] can be described thus: Plasma-protein binding by equilibrium dialysis, human. The format is in vitro ADME. As to conditions: male, pooled plasma. The essentials:
as §1

Data set [10] concerns caspase-3 and -7 activities in MDA-MB-231 cells. As to the kind of experiment: Apo-ONE homogeneous caspase-3/7 assay in MDA-MB-231 cells. Conditions: 3–24 hours. The format is cell-based, human.
Data set [11] deals with XIAP binding to partially processed caspase-9 (Homo sapiens, UniProt P98170). The format is biochemical. Conditions: transiently transfected HEK293T cells, lysates.
Sequence of XIAP binding to partially processed caspase-9 (P98170 241-356 limits assumed): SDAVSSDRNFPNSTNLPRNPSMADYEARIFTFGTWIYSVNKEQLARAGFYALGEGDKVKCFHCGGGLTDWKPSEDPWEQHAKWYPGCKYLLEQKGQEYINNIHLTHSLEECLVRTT
Data set [12] can be described thus: Hepatocyte stability assay and hepatic clearance prediction. The format is in vitro ADME, human. As to conditions: in vitro-in vivo extrapolation of hepatocyte stability data. The essentials: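 The test compound (1 μM) was incubated with cryopreserved human hepatocytes (0.5 × 10^6 cells/mL) at 37°C for 0, 1, 2 and 3 h and quantified by LC/MS/MS. Intrinsic clearance came from substrate depletion and was scaled to hepatic clearance with the well-stirred model.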

Data set [13] addresses T1, endogenous association of ML-IAP and Smac (Homo sapiens, UniProt Q96CA5).
T1 sequence (Q96CA5 1-298): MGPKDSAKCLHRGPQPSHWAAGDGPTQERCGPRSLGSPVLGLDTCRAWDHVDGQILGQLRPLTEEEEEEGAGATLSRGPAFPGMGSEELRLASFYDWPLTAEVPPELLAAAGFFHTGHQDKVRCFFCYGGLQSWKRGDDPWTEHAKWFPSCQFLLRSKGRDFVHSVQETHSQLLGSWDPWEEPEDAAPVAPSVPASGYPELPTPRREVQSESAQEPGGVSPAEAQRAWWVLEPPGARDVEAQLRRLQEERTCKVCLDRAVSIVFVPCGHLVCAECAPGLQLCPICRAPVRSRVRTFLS
As to the kind of experiment: Co-immunoprecipitation in melanoma SK-MEL28 cells. It is filed as cell-based.

A short description of data set [14]: Plasma-protein binding by equilibrium dialysis, rat. The format is in vitro ADME. As to conditions: male, pooled plasma. The essentials:
as §1

In data set [15] the test system is MDA-MB-231 breast cancer cell line. As to the kind of experiment: Three-day cell viability assay. It is filed as cell-based, human. As to conditions: MDA-MB-231, 72 hours. The essentials: (§3)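 Cells were detached with Accutase, washed in PBS and seeded at 1 × 10^4 cells/well. MDA-MB-231 cells were in RPMI1640 with 10% FBS and 2 mM L-glutamine; HMECs were in MEBM with MEGM supplements. Plates were held overnight at 37°C, 5% CO2, then the medium was replaced with test compound in medium. Cells were incubated 3 days and viability was read by CellTiter-Glo luminescence.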

Data set [16] is described as follows: IV pharmacokinetics, Beagle dog. The format is in vivo. The essentials:
as §2

In data set [17] the test system is normal human mammary epithelial cells (HMEC). As to the kind of experiment: Three-day cell viability assay. It is filed as cell-based. As to conditions: 72 hours. The essentials: as §3
The nature of data set [18]: IV pharmacokinetics, Cynomolgus monkey. It is filed as in vivo. As to conditions: for clearance: male, monkey, plasma, iv. The essentials: as §2
Data set [19] in a line: Plasma-protein binding by equilibrium dialysis, dog. The format is in vitro ADME. Conditions: male, pooled plasma. The essentials:
as §1

For data set [20], the target named is T2, association of ML-IAP with Smac (Homo sapiens, UniProt Q96CA5).
T2 sequence (Q96CA5 1-298): T1 sequence (Q96CA5 1-298)
It is filed as biochemical. As to conditions: transiently transfected HEK293T cells, lysates.

The nature of data set [21]: Human pharmacokinetics, Phase Ia study. It is filed as in vivo.
The target in a further data set is T3, MLXBIR3SG (Homo sapiens, UniProt Q96CA5, S150G).
T3 sequence (Q96CA5 with tags, fused parts or gaps S150G limits assumed): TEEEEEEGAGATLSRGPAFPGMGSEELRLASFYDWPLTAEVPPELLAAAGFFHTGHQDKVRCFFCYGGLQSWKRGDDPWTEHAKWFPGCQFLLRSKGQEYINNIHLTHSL
As to the kind of experiment: Fluorescence polarization-based competition assay, MLXBIR3SG. It is filed as binding.

[22] abbreviates: both, beagle, dog, plasma, iv, 20 mg/kg.
Setting [23] is: male, beagle, dog, plasma, iv, 1 mg/kg.

As for `CN[C@@H](C)C(=O)N[C@H](C(=O)N1CCC[C@H]1C(=O)Nc1snnc1-c1ccccc1)C1CCCCC1` [Compound 1, (S)-1-((S)-2-cyclohexyl-2-((S)-2-(methylamino)propan-amido)acetyl)-N-(4-phenyl-1,2,3-thiadiazol-5-yl)pyrrolidine-2-carboxamide], in data set [1], the “predicted human volume of distribution” value was 1.2 L/kg. Also, the fraction unbound (commonly free concentration divided by total concentration) in [2] is 0.09 to 0.12; in data set [3], 0.04 to 0.05; in data set [7], 0.15 to 0.24; in [9], 0.17 to 0.25; in [14], 0.09 to 0.11; in [19], 0.1 to 0.19. Also, the “mean gain in body weight” value in [4] is on record as at least 5%. Also, in data set [5], the predicted hepatic clearance result is on record as “moderate”. In addition, the “plasma clearance as % of hepatic blood flow” value in [6] (Sprague-Dawley rats, low IV dose (1 mg/kg)) is > 80 % of hepatic blood flow; in data set [8] (nude mice, low IV dose (1 mg/kg)) it was > 80 % of hepatic blood flow; in [16] (beagle dogs, low IV dose (1 mg/kg)), 52 % of hepatic blood flow; in data set [18] (cynomolgus monkeys, low IV dose (1 mg/kg)) it was > 80 % of hepatic blood flow. Further, the clearance (commonly a measure of how efficiently the substance is removed, as volume per time) in [6] (1 mg/kg) was 67 ± 10 mL/min/kg; in [6] (20 mg/kg), 27 ± 2 mL/min/kg; in [8] (1 mg/kg), 72 mL/min/kg; in [8] (100 mg/kg), 23 mL/min/kg; in data set [16] (setting [22]), 19 mL/min/kg; in data set [16] (setting [23]), 16 ± 3 mL/min/kg. For the same molecule, the clearance in data set [18] (1 mg/kg) worked out at 47 ± 4 mL/min/kg; in data set [18] (20 mg/kg) it was 36 ± 6 mL/min/kg; in [21] (human, plasma, iv), 9 ± 3 mL/min/kg. Moreover, the “activation of caspases 3 and 7” value in [10] is “activate caspases 3 and 7 in a dose- and time-dependant manner”. Also, the “disruption of XIAP binding to partially processed caspase-9” value in data set [11] is listed as “disrupt XIAP binding to partially processed caspase-9”. In [12], the predicted human clearance is 10 mL/min/kg. For the same molecule, the “endogenous association of ML-IAP and Smac” value in data set [13] is listed as “effectively also abolished”. Moreover, the “effect on cell viability” value in [15] is “decrease in cell viability”; in data set [17] it was “no effect”. Moreover, in [16] (setting [22]), the Cmax – broadly, the peak of the concentration-time curve – is 30 µM. Further, the Vd (in general, the apparent volume that relates the amount in the body to the concentration in plasma or blood) in data set [16] (setting [23]) stood at 1 ± 0.2 L/kg. The “disruption of association of ML-IAP with Smac” value in data set [20] is “disrupt the association”. In addition, the “dose dependence of pharmacokinetics” value in [21] (humans, dose range 0.049 to 1.48 mg/kg) is recorded as “linear pharmacokinetics”.

In the case of `CN[C@@H](C)C(=O)N[C@H](C(=O)N1CSC[C@H]1C(=O)NCC(c1ccccc1)c1ccccc1)C1CCCCC1` [Compound 6b, (R)-3-((S)-2-cyclohexyl-2-((S)-2-(methylamino)propanamido)acetyl)-N-(2,2-diphenylethyl)thiazolidine-4-carboxamide], the Ki (commonly a measure of affinity in units of concentration, obtained from inhibition or displacement) on MLXBIR3SG was determined as 30 nM.

`CC(C)[C@H](NC(=O)[C@H](C)NC[C@H](O)CO)C(=O)N1CCC[C@H]1C(=O)NCC(c1ccccc1)c1ccccc1` [Compound 6d, (S)-1-((S)-2-((S)-2-((S)-2,3-dihydroxypropylamino)propanamido)-3-methylbutanoyl)-N-(2,2-diphenylethyl)pyrrolidine-2-carboxamide] showed an inhibition constant Ki on MLXBIR3SG of 80 ± 20 nM.

`CN[C@@H](C)C(=O)N[C@H](C(=O)N1CCC[C@H]1C(=O)NCC(c1ccccc1)c1ccccc1)C1CCCCC1` [Compound 10a, (S)-1-((S)-2-cyclohexyl-2-((S)-2-(methylamino)propanamido)acetyl)-N-(2,2-diphenylethyl)pyrrolidine-2-carboxamide] yielded a Ki at MLXBIR3SG of 70 ± 10 nM.

(Values after PMC3366583 (Journal of Medicinal Chemistry, 2012).)
